MPTP block = inhibitors of mitochondrial permeability transition pore; inhibition, % at 10 µM; 1.4% of 360,000 active; isolated mouse mitochondria, Ca2+ swelling absorbance, 30 min;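 active means inhibition of 50% or more, scaled per plate between neutral and stimulator controls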;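 further: 0% = DMSO wells given calcium and 100% = 1 mM EGTA wells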
SMARCA2 act = SMARCA2 function activation, primary screen | MG213 cells, MMTV-luciferase reporter, dexamethasone, overnight | activation, % at 9.1 µM | 1% of 370,000 active | AID 652017; in the data active means activation above about 7.8%;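 further: 0% = vehicle wells and 100% = reference activator wells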
ATG4B inhibitor = ATG4B (human) cysteine protease inhibition. Q9Y4P1. ATG4B cleavage of LC3-PLA2, NBD-HPC fluorescence, 1 h. inhibition, % at 8.33 µM. 0.51% of 340,000 active. AID 504462; in the data active means inhibition above about 40%
MC4R antagonist = human MC4R antagonism in cAMP assay; P32245; MC4R-expressing cells, MTII-stimulated cAMP, LANCE TR-FRET; inhibition, % at 6.5 µM; 0.48% of 360,000 active; AID 540295;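 active means inhibition above its plate's cutoff, the mean of tested wells on that plate plus 3 SD, cut at about 29% in these data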;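 further: 0% = Melanotan II alone and 100% = Melanotan II plus saturating MCL0020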
Target sequence (P32245 whole entry, looked up): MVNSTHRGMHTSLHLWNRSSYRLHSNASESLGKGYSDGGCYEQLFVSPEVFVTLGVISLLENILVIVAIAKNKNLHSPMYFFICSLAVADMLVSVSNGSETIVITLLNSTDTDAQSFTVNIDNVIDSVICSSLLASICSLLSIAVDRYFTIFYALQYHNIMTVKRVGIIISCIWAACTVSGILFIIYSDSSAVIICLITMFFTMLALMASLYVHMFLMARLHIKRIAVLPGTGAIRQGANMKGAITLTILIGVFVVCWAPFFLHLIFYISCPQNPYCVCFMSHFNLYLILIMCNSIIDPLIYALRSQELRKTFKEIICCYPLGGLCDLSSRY
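Assay system: U2OS-MC4R stable cell line; Also added: Melanotan II; Technique: Eu-cAMP/anti-cAMP TR-FRET, emission 671 nm; Times: 30-min compound, 1-h challenge, 1-h detection, room temperature.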
MC4R ag barr = activates human MC4R beta-arrestin recruitment; U2OS MC4R beta-arrestin complementation, luminescence; percent of melanotan II response, DMSO zero; 0.98% of 360,000 active; activation, % at 8.9 µM;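 active means activation above a per-plate cutoff, the mean activation of sample wells on that plate plus 3 SD, cut at about 8% in these data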
Starred values were filed as active, the others as inactive; / = no result shown; ! = a repeat was not active. Hits are enriched below; roughly 4.1% of the tested compounds scored in any of these assays.

SMILES	MPTP block	SMARCA2 act	ATG4B inhibitor	MC4R antagonist	MC4R ag barr
COc1ccccc1-n1c(=O)c(C#N)c(-c2ccc([N+](=O)[O-])cc2)c2cc(C(=O)c3cc(F)ccc3O)cnc21	-1	-2	-4	2	-2
O=C1NC(c2ccccc2)=C(c2nc3ccccc3s2)C(c2ccc(O)cc2)N1 (stereo not given)	-1	/	-16	18	63*
CCN(CC)C(=S)Nc1ccc(OC(F)F)cc1	1	-4	-5	-1	-1
OCCOCCNc1ncnc2c1cnn2-c1ccccc1	-3	7.8*	2	0	2
COc1cc(/C=N/NC(=O)C2COc3ccccc3O2)ccc1O (stereo not given)	1	-3	31	2	-2
CN(Cc1ccccc1)S(=O)(=O)c1cccc(C(=O)OCC2CCCCC2)c1	/	-2	/	/	/
COc1ccc(N=C2SC(CC(=O)Nc3ccccc3F)C(=O)N2Cc2ccco2)cc1 (stereo not given)	0	1	2	9	0
COc1ccc(/C=N/Nc2nncc3ccccc23)cc1	2	8.5*	-6	7	1
C#CCCN([C@H](C(=O)OC)C(C)C)S(=O)(=O)c1ccccc1Br	/	-4	/	/	/
COC(=O)[C@]12C[C@H](CC(=O)NCCCN3CCCC3=O)C(=O)N(Cc3ccc4c(c3)OCO4)C1=C[C@H](COCc1ccccc1)O[C@@H]2C	/	4	/	/	/
COc1ccc(C(=O)OCC(=O)c2ccc(C3CCCCC3)cc2)cc1	0	-3	1	-2	-1
O=C1c2cccnc2Oc2ccc(Cl)cc2N1Cc1ccc(F)cc1	3	-3	15	19	-1
OCC1(Cc2cccc(C(F)(F)F)c2)CCN(Cc2cc3ccccc3o2)CC1	-1	-6	3	19	9.2*
O=C(N/N=C/c1ccc(Cl)cc1Cl)Nc1ccccc1	2	0	-6	-4	16*
C#CCOCCOCCOCCNc1nc(N2CCN(C(=O)CCCCCCCCCCNC(=O)[C@@H](CCSC)n3cc(CCO)nn3)CC2)nc(N2CCN(C(=O)CCCCCCCCCCNC(=O)[C@H]([C@@H](C)CC)n3cc(CCCCCN)nn3)CC2)n1	/	/	45*	/	/
CN1CCN(C(=S)c2ccc(-c3cccc([N+](=O)[O-])c3)o2)CC1	1	7.9*	-16	23	-1
CCOC(=O)C1=C(C)N2C(=C(C#N)[C@@H]1c1ccc(C(=O)OC)cc1)SC[C@@]2(O)C(C)(C)C	2	-7	4	33*	0
O=C(NCc1ccccc1)[C@H]1CCCN1C(=O)[C@H]1CCCN1C(=O)c1ccc(F)cc1F	/	-1	/	/	/
COC(=O)c1cc2c(c3c4cc(F)ccc4n(S(=O)(=O)c4ccc(C)cc4)c13)C(=O)N(Cc1ccc(N(C)C)cc1)C2	/	-1	/	/	/
O=S1(=O)c2ccc(N3CCN(Cc4ccccc4F)CC3)cc2Oc2ccccc2CN1Cc1cn(Cc2ccc(C(F)(F)F)cc2)nn1	/	-2	/	/	/
CC1CCC2(CCC(=O)N2CCCO)CC1 (stereo not given)	/	-2	/	/	/
O=C(Nc1nccs1)c1sc2cc(Cl)ccc2c1Cl	10	4	12	1	10*
Clc1nccnc1N/N=C/c1ccc(Br)cc1	1	2	-9	0	-1
COc1ccc(C2NCCc3c2[nH]c2ccccc32)cc1COc1ccc(F)cc1 (stereo not given)	1	3	19	-3	24*
COc1ccc(N(CCCN2C(=O)c3cccc4cccc(c34)C2=O)C(=O)c2cccnc2)cc1	-1	2	-4	-25	11*
SMILES	MPTP block	SMARCA2 act	ATG4B inhibitor	MC4R antagonist	MC4R ag barr
N=c1n(CC(=O)c2ccc([N+](=O)[O-])cc2)c2ccccc2n1Cc1ccccc1	4	-2	-8	8	4
O=C(Nc1nnc(SCc2ccc(Cl)cc2)s1)c1ccco1	-2	-1	0	-3	8.8*
COc1ccccc1NC(=O)NC(=O)c1ccccc1	1	7	4	0	8.8*
O=C(Nc1ccc(Oc2c(F)c(F)c(F)c(F)c2F)cc1)OC1CCN2Cc3ccccc3N=C12 (stereo not given)	0	/	10	28	9.3*
CC(=O)Nc1ccc2nc(NS(=O)(=O)c3ccc(C)cc3)sc2c1	-1	-4	-6	10	2
CN(CCOC(=O)c1cccs1)C1CN(Cc2cn(Cc3ccccc3Cl)nn2)S(=O)(=O)C1 (stereo not given)	/	1	/	/	/
C#CCNC(=O)C[C@@H]1C[C@@](CCC(=O)OCC)(C(=O)OCC)C2=CCCCN2C1=O	/	1	/	/	/
Cc1ccc(NC(=S)Nc2ccc(-c3nnc4n3CCCCC4)cc2)cc1C	/	-4	/	/	/
Cc1cccc(OCC(O)Cn2c(=N)n(CCN3CCCCC3)c3ccccc32)c1 (stereo not given)	-1	7.8*	-2	12	-3
CCn1c(SCC#N)nc2c(c1=O)C1(CCCC1)Cc1ccccc1-2	6	3	-5	-3	0
CCC1=Nc2cc(C(=O)NCc3ccco3)ccc2Sc2ccc(C)cc21	0	-2	51*	-25	-3
COc1cc2c3c(c1)C(C)CC(C)(C)N3C(=O)C2=O (stereo not given)	-2	-3	8	-34	-1
CC1=Nc2ccc(C)cc2/C1=C/c1c(N)n2oc(C)cc2nc1=O	0	-4	4	12	9.2*!
CC(C)(C)OC(=O)CNC(=O)c1[nH]cnc1C(=O)NC1CCN(C(=O)OC(C)(C)C)CC1	/	0	-7	/	/
COc1ccc(-n2c(COc3ccccc3)nnc2SCC(=O)Nc2ccccc2-c2ccccc2)cc1	/	-5	/	/	/
CC[n+]1c(/C=C/N(C)c2ccccc2)n(-c2ccccc2)c2ccc(-c3nc4ccccc4s3)cc21	50	/	0	11	16*
COC(=O)[C@H](CC(C)C)N(CCc1cn(Cc2ccccc2)nn1)S(=O)(=O)c1ccccc1Br	/	0	/	/	/
Cc1ccc(NC(=O)CC2S/C(=N/c3nccs3)N(C)C2=O)cc1C (stereo not given)	2	-1	-6	-2	8.6*
CCOC(=O)c1c(NC(=O)COC(=O)c2nc(Cl)ccc2Cl)sc(C(=O)N(C)C)c1C	1	-4	2	1	-1
COC(=O)c1c(C)[nH]c(/C=N/Nc2ccccc2)c1C	6	15*	-14	2	-2
NC(c1csc(Nc2ccc(C(F)(F)F)cn2)n1)C1CCCCC1 (stereo not given)	5	-8	/	3	8.9*
Cc1ccc(-n2nnnc2-c2nc3ccccc3s2)cc1	0	-4	2	12	8.7*
Cc1ccc(C(=O)N/N=C/c2cccc(OC(=O)/C=C/c3ccco3)c2)cn1	0	5	-21	-3	-1
O=C(Nc1ccc(NC(=O)c2ccc(Cl)cc2Cl)cc1)c1cccs1	1	-1	0	0	3
C#CCOCCOCCOCCNc1nc(N2CCN(C(=O)CCCCCCCCCCNC(=O)Cn3cc(C[C@@H](C)O)nn3)CC2)nc(N2CCN(C(=O)CCCCCCCCCCNC(=O)[C@H](CCCCN)n3cc(C[C@@H](C)CC)nn3)CC2)n1	-9	/	21	32*	1
Cc1ccc(NC(=S)Nc2ccc3cn[nH]c3c2)cc1	0	7	4	-7	3
COc1ccc(Cl)cc1C(=O)O/N=C(\N)c1ccccn1	0	7.8*	-5	0	-1
Cn1c(C(C#N)C(=O)c2sc3ccccc3c2Cl)nc2ccccc21 (stereo not given)	-1	-2	14	27	-1
O=C(O)c1ccc(N/N=C/C2=C(N3CCOCC3)C(=C\c3ccccc3)/CC2)cc1	3	2	-2	29*	-1
